According to ChEMBL document CHEMBL3792371 (Bioorg Med Chem Lett, 2016):

Key:
[1] = molecular target: Synaptic vesicular amine transporter (Rattus norvegicus, UniProt Q01827); test: Inhibition of VMAT2 in rat striatal synaptic vesicle assessed as reduction of [3H]dopamine uptake after 8 mins by liquid scintillation spectrometric method
In short: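 Vesicles prepared from rat striata by sucrose homogenisation, osmotic shock and differential centrifugation. Inhibitor at 0.1 nM–10 mM with 0.1 µM [3H]DA. Filtration, then scintillation counting. n = 3–4 rats.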

[2] = molecular target: Sodium-dependent dopamine transporter (Rattus norvegicus, UniProt P23977); test: Inhibition of DAT in rat striatal synaptosomes assessed as reduction of [3H]dopamine uptake preincubated for 5 mins followed by [3H]dopamine addition measured after 10 mins by liquid scintillation spectrometric method; format: subcellular, Striatum
Chain of Sodium-dependent dopamine transporter (P23977 whole entry): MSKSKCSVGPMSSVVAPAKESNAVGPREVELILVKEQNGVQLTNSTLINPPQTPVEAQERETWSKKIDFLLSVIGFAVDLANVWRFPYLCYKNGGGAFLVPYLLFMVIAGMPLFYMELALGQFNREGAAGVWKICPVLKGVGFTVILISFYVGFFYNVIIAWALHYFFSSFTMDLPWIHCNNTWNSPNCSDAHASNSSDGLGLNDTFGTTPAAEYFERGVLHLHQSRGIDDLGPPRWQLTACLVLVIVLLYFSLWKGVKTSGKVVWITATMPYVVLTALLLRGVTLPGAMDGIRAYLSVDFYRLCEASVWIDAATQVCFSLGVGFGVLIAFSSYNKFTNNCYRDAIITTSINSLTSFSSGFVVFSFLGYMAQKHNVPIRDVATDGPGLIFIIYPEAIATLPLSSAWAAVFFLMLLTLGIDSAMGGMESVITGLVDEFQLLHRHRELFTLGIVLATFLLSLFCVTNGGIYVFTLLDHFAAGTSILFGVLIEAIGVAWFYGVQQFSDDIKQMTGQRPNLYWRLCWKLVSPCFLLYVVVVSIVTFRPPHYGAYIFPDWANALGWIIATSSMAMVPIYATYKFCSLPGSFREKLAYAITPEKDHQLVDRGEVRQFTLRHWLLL
In short: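 Rat striatum homogenized in ice-cold 0.32 M sucrose with 5 mM NaHCO3 (pH 7.4), spun at 2000g and then 20,000g. Synaptosomes (20 µg protein) were resuspended in oxygenated Krebs'-HEPES buffer (pH 7.4) with pargyline and ascorbic acid. Inhibitor was 0.1 nM–1 mM final (7–9 concentrations), run in duplicate at 34 °C. [3H]DA was 10 nM final. Nonspecific uptake was defined with 10 µM GBR 12909. Reactions were filtered on GF/B filters. Specific uptake was expressed as % of control, n = 3–4 rats.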

[3] = molecular target: Sodium-dependent serotonin transporter (Rattus norvegicus, UniProt P31652); test: Inhibition of SERT in rat striatal synaptosomes assessed as reduction of [3H]5-HT uptake preincubated for 5 mins followed by [3H]5-HT addition measured after 10 mins by liquid scintillation spectrometric method; format: subcellular, Striatum
Chain of Sodium-dependent serotonin transporter (P31652 whole entry): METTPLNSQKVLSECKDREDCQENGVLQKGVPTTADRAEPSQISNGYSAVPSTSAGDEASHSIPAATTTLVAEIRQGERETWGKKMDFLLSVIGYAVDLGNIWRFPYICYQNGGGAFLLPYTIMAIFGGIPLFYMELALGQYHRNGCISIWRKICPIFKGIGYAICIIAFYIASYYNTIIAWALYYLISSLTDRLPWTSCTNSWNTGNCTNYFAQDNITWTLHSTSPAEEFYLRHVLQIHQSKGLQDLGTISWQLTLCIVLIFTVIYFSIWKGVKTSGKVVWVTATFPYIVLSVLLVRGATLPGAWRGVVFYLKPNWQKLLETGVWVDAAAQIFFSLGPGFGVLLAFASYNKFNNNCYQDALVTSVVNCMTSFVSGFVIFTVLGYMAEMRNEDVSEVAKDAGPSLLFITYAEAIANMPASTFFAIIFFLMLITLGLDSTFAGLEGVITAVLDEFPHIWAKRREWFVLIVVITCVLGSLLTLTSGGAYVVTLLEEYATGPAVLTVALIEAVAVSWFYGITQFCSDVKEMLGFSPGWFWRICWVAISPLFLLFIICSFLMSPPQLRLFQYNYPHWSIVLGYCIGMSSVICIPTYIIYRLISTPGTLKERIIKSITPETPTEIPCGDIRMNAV
In short: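 Rat striatal synaptosomes were made as for the DAT assay: 20 µg protein in oxygenated Krebs'-HEPES buffer (pH 7.4) containing pargyline and ascorbic acid. Inhibitor was 0.1 nM–1 mM final (7–9 concentrations), run in duplicate at 34 °C. [3H]5-HT was 10 nM final. Nonspecific uptake was defined with 10 µM fluoxetine. Filters were washed with ice-cold Krebs' buffer containing 1 mM catechol. Specific uptake was expressed as % of control, n = 4 rats.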

[4] = species on record: Rattus norvegicus; test: Selectivity ratio of Ki for SERT in rat striatal synaptosomes to Ki for VMAT2 in rat striatal synaptic vesicle; format: subcellular
In short: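 Ratio of SERT Ki to VMAT2 Ki. […] 10 nM [3H]5-HT then added for 10 min at 34°C. Nonspecific uptake measured with 10 µM fluoxetine. n = 4 rats. VMAT2 Ki from vesicular [3H]DA uptake.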

[5] = species on record: Rattus norvegicus; test: Selectivity ratio of Ki for DAT in rat striatal synaptosomes to Ki for VMAT2 in rat striatal synaptic vesicle; format: subcellular
In short: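 Ratio of DAT Ki to VMAT2 Ki. […] 10 nM [3H]DA then added for 10 min at 34°C. Nonspecific uptake measured with 10 µM GBR 12909. VMAT2 Ki from vesicular [3H]DA uptake.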

Chain of Synaptic vesicular amine transporter (Q01827 whole entry): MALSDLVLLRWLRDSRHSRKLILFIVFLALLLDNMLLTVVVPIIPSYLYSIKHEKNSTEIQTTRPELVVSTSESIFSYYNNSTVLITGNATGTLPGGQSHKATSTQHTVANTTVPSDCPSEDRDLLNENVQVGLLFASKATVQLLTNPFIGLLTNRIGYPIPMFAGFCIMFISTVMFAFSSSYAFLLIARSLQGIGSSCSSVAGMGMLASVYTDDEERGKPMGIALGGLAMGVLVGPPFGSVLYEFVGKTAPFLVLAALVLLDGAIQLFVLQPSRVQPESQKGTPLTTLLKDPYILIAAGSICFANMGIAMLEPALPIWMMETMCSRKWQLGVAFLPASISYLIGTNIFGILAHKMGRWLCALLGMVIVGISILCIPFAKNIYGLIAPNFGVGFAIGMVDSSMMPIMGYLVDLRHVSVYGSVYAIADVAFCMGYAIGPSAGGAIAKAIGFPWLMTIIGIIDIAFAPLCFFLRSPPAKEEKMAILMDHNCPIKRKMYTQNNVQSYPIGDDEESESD

| SMILES | Ki [1] [µM] | Ki [2] [µM] | Ki [3] [µM] | Ratio Ki [4] | Ratio Ki [5] |
| --- | --- | --- | --- | --- | --- |
| FCCOc1ccc(CC[C@H]2CCC[C@@H](CCc3ccc(OCCF)cc3)N2)cc1 | 0.04 | 1.67 | 0.64 | – | – |
| COc1ccc(CC[C@H]2CCC[C@@H](CCc3ccc(OC)cc3)N2C[C@@H](O)CO)cc1 | – | 1.44 | 9.36 | – | – |
| Oc1ccc(CC[C@H]2CCC[C@@H](CCc3ccc(OCCF)cc3)N2)cc1 | 0.032 | 1.66 | 1.05 | – | – |
| CC(=O)Oc1ccc(CC[C@H]2CCC[C@@H](CCc3ccc(OC(C)=O)cc3)N2C)cc1 | 0.071 | 2.13 | 11.6 | 163 | – |
| Oc1ccc(CC[C@H]2CCC[C@@H](CCc3ccc(O)cc3)N2)cc1 | 0.031 | 0.866 | 1.03 | – | – |
| OC[C@H](O)CN1[C@@H](CCc2ccc(OCCF)cc2)CCC[C@H]1CCc1ccc(OCCF)cc1 | 0.12 | 3.69 | 33 | 275 | 30 |
| OC[C@H](O)CN1[C@@H](CCc2ccc(O)cc2)CCC[C@H]1CCc1ccc(O)cc1 | 0.039 | 1.43 | 12.9 | 331 | – |
| CN1[C@@H](CCc2ccc(OCCF)cc2)CCC[C@H]1CCc1ccc(OCCF)cc1 | 0.14 | 3.43 | 7.43 | – | – |
| CN1[C@@H](CCc2ccc(O)cc2)CCC[C@H]1CCc1ccc(O)cc1 | 0.046 | 1.35 | 12 | 260 | – |
| OC[C@H](O)CN1[C@@H](CCc2ccc(O)cc2)CCC[C@H]1CCc1ccc(OCCF)cc1 | 0.063 | 5.47 | 1.43 | – | 87 |
| CN1[C@@H](CCc2ccc(O)cc2)CCC[C@H]1CCc1ccc(OCCF)cc1 | 0.031 | 2.97 | 10.4 | 335 | 96 |
| CN1[C@@H](CCc2ccccc2)CCC[C@H]1CCc1ccccc1 [LOBELANE] | – | 1.05 | 3.6 | – | – |
| CC(=O)Oc1ccc(CC[C@H]2CCC[C@@H](CCc3ccc(OC(C)=O)cc3)N2)cc1 | 0.22 | 1.47 | 2.13 | – | – |
